Measured values reported in ChEMBL document CHEMBL1145515, “In Vitro activities of isepamicin, other aminoglycosides, and capreomycin against clinical isolates of rapidly growing mycobacteria in Taiwan” (2007).
In brackets after ≈: the same amount, converted by molar mass.

How the values were obtained:
Type in all cases: functional
[1] = system: Mycobacteroides abscessus; test: Antimicrobial activity against Mycobacterium abscessus R49 isolate after 3 to 5 days by broth microdilution method
Method in brief: (§1)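 Clinical isolates subcultured on Trypticase soy agar with 5% sheep blood, 30°C, 72 h. Colonies suspended in cation-supplemented Mueller-Hinton broth to a final inoculum of 5 × 10^5 CFU/ml. Twofold serial dilutions made in the same broth, final well concentrations 0.25 to 128 μg/ml. Trays incubated at 30°C; MIC read after 3 to 5 days.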

[2] = system: Mycobacteroides abscessus; test: Antimicrobial activity against Mycobacterium abscessus after 3 to 5 days by broth microdilution method; method in brief: as §1
[3] = system: Mycobacteroides abscessus; test: Antimicrobial activity against Mycobacterium abscessus R54 isolate after 3 to 5 days by broth microdilution method; method in brief: as §1
[4] = system: Mycobacteroides abscessus; test: Antimicrobial activity against Mycobacterium abscessus R31 isolate after 3 to 5 days by broth microdilution method; method in brief: as §1
[5] = system: Mycobacteroides chelonae; test: Antimicrobial activity against Mycobacterium chelonae after 3 to 5 days by broth microdilution method; method in brief: as §1
[6] = system: Mycobacteroides abscessus; test: Antimicrobial activity against Mycobacterium abscessus R53 isolate after 3 to 5 days by broth microdilution method; method in brief: as §1
[7] = system: Mycolicibacterium fortuitum; test: Antimicrobial activity against Mycobacterium fortuitum V146 isolate after 3 to 5 days by broth microdilution method; method in brief: as §1
[8] = system: Mycolicibacterium fortuitum; test: Antimicrobial activity against Mycobacterium fortuitum V61 isolate after 3 to 5 days by broth microdilution method; method in brief: as §1
[9] = system: Mycobacteroides abscessus; test: Antimicrobial activity against Mycobacterium abscessus R61 isolate after 3 to 5 days by broth microdilution method; method in brief: as §1
[10] = system: Mycobacteroides abscessus; test: Antimicrobial activity against Mycobacterium abscessus NTU459 isolate after 3 to 5 days by broth microdilution method; method in brief: as §1
[11] = system: Mycolicibacterium fortuitum; test: Antimicrobial activity against Mycobacterium fortuitum V13 isolate after 3 to 5 days by broth microdilution method; method in brief: as §1
[12] = system: Mycobacteroides abscessus; test: Antimicrobial activity against Mycobacterium abscessus CH10 isolate after 3 to 5 days by broth microdilution method; method in brief: as §1
[13] = system: Mycobacteroides abscessus; test: Antimicrobial activity against Mycobacterium abscessus R51 isolate after 3 to 5 days by broth microdilution method; method in brief: as §1
[14] = system: Mycobacteroides abscessus; test: Antimicrobial activity against Mycobacterium abscessus V120 isolate after 3 to 5 days by broth microdilution method; method in brief: as §1
[15] = system: Mycobacteroides abscessus; test: Antimicrobial activity against Mycobacterium abscessus NTU445 isolate after 3 to 5 days by broth microdilution method; method in brief: as §1
[16] = system: Mycobacteroides abscessus; test: Antimicrobial activity against Mycobacterium abscessus R65 isolate after 3 to 5 days by broth microdilution method; method in brief: as §1
[17] = system: Mycobacteroides abscessus; test: Antimicrobial activity against Mycobacterium abscessus R47 isolate after 3 to 5 days by broth microdilution method; method in brief: as §1
[18] = system: Mycobacteroides abscessus; test: Antimicrobial activity against Mycobacterium abscessus NTU446 isolate after 3 to 5 days by broth microdilution method; method in brief: as §1
[19] = system: Mycobacteroides abscessus; test: Antimicrobial activity against Mycobacterium abscessus R39 isolate after 3 to 5 days by broth microdilution method; method in brief: as §1
[20] = system: Mycobacteroides abscessus; test: Antimicrobial activity against Mycobacterium abscessus R50 isolate after 3 to 5 days by broth microdilution method; method in brief: as §1
[21] = system: Mycolicibacterium fortuitum; test: Antimicrobial activity against Mycobacterium fortuitum after 3 to 5 days by broth microdilution method; method in brief: as §1

| SMILES | MIC [1] [µg/mL] | MIC50 [2] [µg/mL] | MIC90 [2] [µg/mL] | MIC [3] [µg/mL] | MIC [4] [µg/mL] | MIC50 [5] [µg/mL] | MIC90 [5] [µg/mL] | MIC [6] [µg/mL] | MIC [7] [µg/mL] | MIC [8] [µg/mL] | MIC [9] [µg/mL] | MIC [10] [µg/mL] | MIC [11] [µg/mL] | MIC [12] [µg/mL] | MIC [13] [µg/mL] | MIC [14] [µg/mL] | MIC [15] [µg/mL] | MIC [16] [µg/mL] | MIC [17] [µg/mL] | MIC [18] [µg/mL] | other results |
| --- | --- | --- | --- | --- | --- | --- | --- | --- | --- | --- | --- | --- | --- | --- | --- | --- | --- | --- | --- | --- | --- |
| NC[C@H]1O[C@H](O[C@H]2C(O)[C@@H](O[C@H]3O[C@H](CO)[C@@H](O)[C@H](N)[C@H]3O)[C@H](N)C[C@@H]2N)[C@H](N)C[C@@H]1O (single isomer, unassigned) [TOBRAMYCIN] | 16 (≈ 34.2 µM) | 8 (≈ 17.1 µM) | 16 (≈ 34.2 µM) | 32 (≈ 68.4 µM) | > 128 | 16 (≈ 34.2 µM) | 32 (≈ 68.4 µM) | 8 (≈ 17.1 µM) | 64 (≈ 137 µM) | 64 (≈ 137 µM) | 16 (≈ 34.2 µM) | 8 (≈ 17.1 µM) | 128 (≈ 274 µM) | > 128 | 32 (≈ 68.4 µM) | 16 (≈ 34.2 µM) | 16 (≈ 34.2 µM) | 16 (≈ 34.2 µM) | 16 (≈ 34.2 µM) | 4 (≈ 8.56 µM) | MIC [19]: 32 µg/mL (≈ 68.4 µM); MIC [20]: 16 µg/mL (≈ 34.2 µM); MIC50 [21]: 16 µg/mL (≈ 34.2 µM); MIC90 [21]: 64 µg/mL (≈ 137 µM) |
| CN[C@@H]1[C@H](O[C@H]2[C@H](O[C@H]3[C@H](O)[C@@H](O)[C@H](N=C(N)N)[C@@H](O)[C@@H]3N=C(N)N)O[C@@H](C)[C@]2(O)C=O)O[C@@H](CO)[C@H](O)[C@H]1O (stereo in doubt) [STREPTOMYCIN] | 128 (≈ 220 µM) | 128 (≈ 220 µM) | > 128 | > 128 | > 128 | 64 (≈ 110 µM) | 128 (≈ 220 µM) | 128 (≈ 220 µM) | > 128 | > 128 | > 128 | > 128 | 128 (≈ 220 µM) | > 128 | > 128 | 128 (≈ 220 µM) | > 128 | > 128 | > 128 | > 128 | MIC [19]: > 128 µg/mL; MIC [20]: > 128 µg/mL; MIC50 [21]: 64 µg/mL (≈ 110 µM); MIC90 [21]: 128 µg/mL (≈ 220 µM) |
| NCC[C@H](O)C(=O)N[C@@H]1C[C@H](N)[C@@H](O[C@H]2O[C@H](CN)[C@@H](O)[C@H](O)[C@H]2O)[C@H](O)[C@H]1O[C@H]1O[C@H](CO)[C@@H](O)[C@H](N)[C@H]1O [AMIKACIN] | 32 (≈ 54.6 µM) | 16 (≈ 27.3 µM) | 32 (≈ 54.6 µM) | 32 (≈ 54.6 µM) | > 128 | 8 (≈ 13.7 µM) | 8 (≈ 13.7 µM) | 32 (≈ 54.6 µM) | 4 (≈ 6.83 µM) | 4 (≈ 6.83 µM) | 32 (≈ 54.6 µM) | 32 (≈ 54.6 µM) | 4 (≈ 6.83 µM) | > 128 | 32 (≈ 54.6 µM) | 32 (≈ 54.6 µM) | 32 (≈ 54.6 µM) | 32 (≈ 54.6 µM) | 32 (≈ 54.6 µM) | 32 (≈ 54.6 µM) | MIC [19]: 64 µg/mL (≈ 109 µM); MIC [20]: 32 µg/mL (≈ 54.6 µM); MIC50 [21]: 1 µg/mL (≈ 1.71 µM); MIC90 [21]: 4 µg/mL (≈ 6.83 µM) |

Stronger by MIC [1], values ahead:

| MIC [1] [µg/mL] | MIC50 [2] [µg/mL] | MIC90 [2] [µg/mL] | MIC [3] [µg/mL] | MIC [4] [µg/mL] | MIC50 [5] [µg/mL] | MIC90 [5] [µg/mL] | MIC [6] [µg/mL] | MIC [7] [µg/mL] | MIC [8] [µg/mL] | MIC [9] [µg/mL] | MIC [10] [µg/mL] | MIC [11] [µg/mL] | MIC [12] [µg/mL] | MIC [13] [µg/mL] | MIC [14] [µg/mL] | MIC [15] [µg/mL] | MIC [16] [µg/mL] | MIC [17] [µg/mL] | MIC [18] [µg/mL] | SMILES | other results |
| --- | --- | --- | --- | --- | --- | --- | --- | --- | --- | --- | --- | --- | --- | --- | --- | --- | --- | --- | --- | --- | --- |
| 8 (≈ 14 µM) | 8 (≈ 14 µM) | 16 (≈ 28.1 µM) | 16 (≈ 28.1 µM) | > 128 | 4 (≈ 7.02 µM) | 8 (≈ 14 µM) | 16 (≈ 28.1 µM) | 32 (≈ 56.2 µM) | 32 (≈ 56.2 µM) | 16 (≈ 28.1 µM) | 32 (≈ 56.2 µM) | 64 (≈ 112 µM) | > 128 | 16 (≈ 28.1 µM) | 8 (≈ 14 µM) | 32 (≈ 56.2 µM) | 16 (≈ 28.1 µM) | 16 (≈ 28.1 µM) | 16 (≈ 28.1 µM) | CN[C@@H]1[C@@H](O)[C@@H](O[C@@H]2[C@@H](O)[C@H](O[C@H]3O[C@H](CN)[C@@H](O)[C@H](O)[C@H]3O)[C@@H](N)C[C@H]2NC(=O)[C@@H](O)CN)OC[C@]1(C)O [ISEPAMICIN] | MIC [19]: 32 µg/mL (≈ 56.2 µM); MIC [20]: 16 µg/mL (≈ 28.1 µM); MIC50 [21]: 8 µg/mL (≈ 14 µM); MIC90 [21]: 16 µg/mL (≈ 28.1 µM) |
| 4 (≈ 8.26 µM) | 8 (≈ 16.5 µM) | 8 (≈ 16.5 µM) | 8 (≈ 16.5 µM) | > 128 | 4 (≈ 8.26 µM) | 8 (≈ 16.5 µM) | 4 (≈ 8.26 µM) | 32 (≈ 66 µM) | 32 (≈ 66 µM) | 8 (≈ 16.5 µM) | 16 (≈ 33 µM) | > 128 | > 128 | 16 (≈ 33 µM) | 8 (≈ 16.5 µM) | 16 (≈ 33 µM) | 8 (≈ 16.5 µM) | 8 (≈ 16.5 µM) | 8 (≈ 16.5 µM) | NC[C@H]1O[C@H](O[C@H]2[C@H](O)[C@@H](O[C@H]3O[C@H](CO)[C@@H](O)[C@H](N)[C@H]3O)[C@H](N)C[C@@H]2N)[C@H](O)[C@@H](O)[C@@H]1O [KANAMYCIN] | MIC [19]: 16 µg/mL (≈ 33 µM); MIC [20]: 8 µg/mL (≈ 16.5 µM); MIC50 [21]: 8 µg/mL (≈ 16.5 µM); MIC90 [21]: 32 µg/mL (≈ 66 µM) |
